# Measurements as given in ChEMBL document CHEMBL1157379, “Transcriptional response of Candida parapsilosis following exposure to farnesol” (2007).
# Calls of active or inactive are those of the source. The rule behind the calls is not given here.
# Tests used:
# Candida parapsilosis [1] = assay: Increase in ADH7 gene expression in Candida parapsilosis CLIB214 by RT-PCR; format: functional, organism-based
# Procedure, shortened: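 RNA came from YPD cultures at 30°C given farnesol or methanol at 4 h (A600 0.8), harvested after 2 h. RT-PCR: 95°C hot start for 1.5 min, then 26 cycles (95°C 40 s, 55°C 2 min, 72°C 3 min), then a 5-min final extension at 72°C. Each gene's signal normalised to ACT1.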
# Candida parapsilosis [2] = assay: Decrease in CGD gene ortholog accession number orf19.3704 expression in Candida parapsilosis CLIB214 at 50 uM after 2 hrs by microarray based transcriptional profiling relative to control; format: functional
# Procedure, shortened: (§1)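 Cells in YPD at 30°C treated with 50 μM farnesol at 4 h, with a methanol control. RNA harvested 2 h later and kept only if 28S/18S ratio was 1.6–2.2 with no degradation. 25 μg total RNA oligo-dT primed and labeled with Cy3/Cy5-dCTP. Labeled cDNA hybridized about 16 h at 42°C to duplicate-spotted 68-mer oligo arrays. Six individual comparisons analyzed statistically.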
# Candida parapsilosis [3] = assay: Decrease in RIA1 gene expression in Candida parapsilosis CLIB214 at 50 uM after 2 hrs by microarray based transcriptional profiling relative to control; format: functional
# Procedure, shortened: (§2)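 Strain CLIB214 grown overnight in YPD at 30°C, diluted to A600 0.2 in fresh YPD at 30°C. After 4 h (A600 0.8), farnesol (40 mM methanol stock) added to 50 μM final, or an equal methanol volume as control; cells harvested 2 h later. RNA was accepted only with a 28S/18S ratio of 1.6–2.2. Cy3/Cy5-dCTP-labelled cDNA was made from 25 μg total RNA. Hybridisation was to duplicate-spotted 68-mer oligo arrays (3,849 genes) at 42°C for about 16 h. Six individual comparisons.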
# Candida parapsilosis [4] = assay: Cell cycle arrest in Candida parapsilosis CLIB214 assessed as accumulation at G1 phase at 50 uM added 4 hrs after […] growth; format: functional, organism-based
# Procedure, shortened: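 YPD culture diluted to A600 0.2 at 30°C. Farnesol added to 50 μM after 4 h. Budding cells scored by microscopy: unbudded as G1, small budded as S, large budded as G2/M. Compared with methanol controls.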
# Candida parapsilosis [5] = assay: Antifungal activity against Candida parapsilosis CLIB214 assessed as growth inhibition at 50 uM added after 8 hrs of bacterial growth measured after 2 hrs; format: functional; conditions: Lodderomyces parapsilosis
# Procedure, shortened: (§3)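 Overnight YPD culture at 30°C diluted to A600 0.2 in YPD. Farnesol added to 50 μM final at 2, 4, 6 or 8 h of growth (A600 about 0.8 at 4 h, 2.3 at 6 h, 6 at 8 h). Growth compared with methanol controls by A600 or cell counts.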
# Candida parapsilosis [6] = assay: Decrease in CGD gene ortholog accession number orf19.1728 expression in Candida parapsilosis CLIB214 at 50 uM after 2 hrs by microarray based transcriptional profiling relative to control; format: functional; procedure, shortened: as §1
# Candida parapsilosis [7] = assay: Antifungal activity against Candida parapsilosis CLIB214 assessed as growth inhibition at 50 uM added after 6 hrs of bacterial growth measured after 4 hrs; format: functional; conditions: Lodderomyces parapsilosis; procedure, shortened: as §3
# Candida parapsilosis [8] = assay: Increase in CGD gene ortholog accession number orf19.3544 expression in Candida parapsilosis CLIB214 at 50 uM after 2 hrs by microarray based transcriptional profiling relative to control; format: functional; procedure, shortened: as §2
# Candida parapsilosis [9] = assay: Increase in GAR1 gene expression in Candida parapsilosis CLIB214 at 50 uM after 2 hrs by microarray based transcriptional profiling relative to control; format: functional
# Procedure, shortened: (§4)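 Strain grown overnight in YPD at 30°C, diluted to A600 0.2 in YPD at 30°C; farnesol (40 mM methanol stock) added at 4 h (A600 0.8), final 50 μM; methanol-only control. Cells collected 2 h later for RNA. Labelled cDNA from 25 μg total RNA (Cy3/Cy5-dCTP) hybridized to 68-mer oligo arrays at 42°C ~16 h; six individual comparisons analysed statistically.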
# Candida parapsilosis [10] = assay: Decrease in PCL7 gene expression in Candida parapsilosis CLIB214 at 50 uM after 2 hrs by microarray based transcriptional profiling relative to control; format: functional; procedure, shortened: as §2
# Candida parapsilosis [11] = assay: Increase in ELF1 gene expression in Candida parapsilosis CLIB214 at 50 uM after 2 hrs by microarray based transcriptional profiling relative to control; format: functional; procedure, shortened: as §4
structure (smiles),measurement,setting,value
CC(C)=CCC/C(C)=C/CC/C(C)=C/CO [FARNESOL],Activity,Candida parapsilosis [1],Active
same,fold change (FC),Candida parapsilosis [2],1.96
same,fold change (FC),Candida parapsilosis [3],1.65
same,Activity,Candida parapsilosis [4],Active
same,inhibition at 50 µM,Candida parapsilosis [5],9.5%
same,fold change (FC),Candida parapsilosis [6],1.59
same,inhibition at 50 µM,Candida parapsilosis [7],49%
same,fold change (FC),Candida parapsilosis [8],1.87
same,fold change (FC),Candida parapsilosis [9],2.89
same,fold change (FC),Candida parapsilosis [10],1.75
same,fold change (FC),Candida parapsilosis [11],2.16
